Measurements reported in ChEMBL document CHEMBL3102784, “Salicylanilide diethyl phosphates: synthesis, antimicrobial activity and cytotoxicity” (Bioorg Med Chem, 2014).
≈ marks a conversion by molar mass, not a printed value.

Legend:
Format in all cases: functional
[1] = tested on: Mycobacterium tuberculosis; experiment: Antimycobacterial activity against isoniazid, rifamycin, streptomycin, ethambutol and ofloxacin, clofazimine-resistant Mycobacterium tuberculosis Praha 4 after 21 days; conditions: Praha 4, 504 h
How it was run: (§1)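 Drug-resistant M. tuberculosis strains (MDR, one XDR), inoculum dilution 10^3. MIC by micromethod in Šula's semisynthetic medium at 37 °C, compounds in DMSO, concentration series as for the drug-susceptible strain. Read after 14 and 21 days.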

[2] = tested on: Mycobacterium tuberculosis; experiment: Antimycobacterial activity against isoniazid, rifamycin, streptomycin, ethambutol and ofloxacin, clofazimine-resistant Mycobacterium tuberculosis Praha 4 after 14 days; conditions: Praha 4, 336 h; how it was run: as §1
[3] = tested on: Mycobacterium tuberculosis; experiment: Antimycobacterial activity against isoniazid, rifamycin, streptomycin, ethambutol, clofazimine, ofloxacin, gentamicin and amikacin-resistant Mycobacterium tuberculosis Praha 131 after 21 days; conditions: Praha 131, 504 h; how it was run: as §1
[4] = tested on: Mycobacterium tuberculosis; experiment: Antimycobacterial activity against isoniazid, rifamycin, streptomycin, ethambutol, clofazimine, ofloxacin, gentamicin and amikacin-resistant Mycobacterium tuberculosis Praha 131 after 14 days; conditions: Praha 131, 336 h; how it was run: as §1
[5] = tested on: Mycobacterium tuberculosis; experiment: Antimycobacterial activity against isoniazid, rifamycin, streptomycin, ethambutol and clofazimine-resistant Mycobacterium tuberculosis Praha 1 after 21 days; conditions: Praha 1, 504 h; how it was run: as §1
[6] = tested on: Mycobacterium tuberculosis; experiment: Antimycobacterial activity against isoniazid, rifamycin, streptomycin, ethambutol and clofazimine-resistant Mycobacterium tuberculosis Praha 1 after 14 days; conditions: Praha 1, 336 h; how it was run: as §1
[7] = tested on: Mycobacterium tuberculosis; experiment: Antimycobacterial activity against isoniazid, rifamycin and streptomycin-resistant Mycobacterium tuberculosis 9449/2006 after 21 days; conditions: 9449/2006, 504 h; how it was run: as §1
[8] = tested on: Mycobacterium tuberculosis; experiment: Antimycobacterial activity against isoniazid, rifamycin and streptomycin-resistant Mycobacterium tuberculosis 9449/2006 after 14 days; conditions: 9449/2006, 336 h; how it was run: as §1
[9] = tested on: Mycobacterium tuberculosis; experiment: Antimycobacterial activity against isoniazid, rifampicin, rifabutin, streptomycin and ethambutol-resistant Mycobacterium tuberculosis 234/2005 after 21 days; conditions: 234/2005, 504 h; how it was run: as §1
[10] = tested on: Mycobacterium tuberculosis; experiment: Antimycobacterial activity against isoniazid, rifampicin, rifabutin, streptomycin and ethambutol-resistant Mycobacterium tuberculosis 234/2005 after 14 days; conditions: 234/2005, 336 h; how it was run: as §1

| SMILES | MIC [1] [µM] | MIC [2] [µM] | MIC [3] [µM] | MIC [4] [µM] | MIC [5] [µM] | MIC [6] [µM] | MIC [7] [µM] | MIC [8] [µM] | MIC [9] [µM] | MIC [10] [µM] |
| --- | --- | --- | --- | --- | --- | --- | --- | --- | --- | --- |
| CCOP(=O)(OCC)Oc1cc(Cl)ccc1C(=O)Nc1ccc(C(F)(F)F)cc1 | 1 (≈ 0.452 µg/mL) | 1 (≈ 0.452 µg/mL) | 1 (≈ 0.452 µg/mL) | 1 (≈ 0.452 µg/mL) | 1 (≈ 0.452 µg/mL) | 1 (≈ 0.452 µg/mL) | 1 (≈ 0.452 µg/mL) | 1 (≈ 0.452 µg/mL) | 1 (≈ 0.452 µg/mL) | 1 (≈ 0.452 µg/mL) |
| CCOP(=O)(OCC)Oc1ccc(Br)cc1C(=O)Nc1ccc(Cl)c(Cl)c1 | 1 (≈ 0.497 µg/mL) | 1 (≈ 0.497 µg/mL) | 1 (≈ 0.497 µg/mL) | 1 (≈ 0.497 µg/mL) | 1 (≈ 0.497 µg/mL) | 1 (≈ 0.497 µg/mL) | 1 (≈ 0.497 µg/mL) | 1 (≈ 0.497 µg/mL) | 1 (≈ 0.497 µg/mL) | 1 (≈ 0.497 µg/mL) |
| CCOP(=O)(OCC)Oc1ccc(Br)cc1C(=O)Nc1ccc(C(F)(F)F)cc1 | 1 (≈ 0.496 µg/mL) | 1 (≈ 0.496 µg/mL) | 1 (≈ 0.496 µg/mL) | 1 (≈ 0.496 µg/mL) | 1 (≈ 0.496 µg/mL) | 1 (≈ 0.496 µg/mL) | 1 (≈ 0.496 µg/mL) | 1 (≈ 0.496 µg/mL) | 1 (≈ 0.496 µg/mL) | 1 (≈ 0.496 µg/mL) |
| CCOP(=O)(OCC)Oc1ccc(Cl)cc1C(=O)Nc1ccc(Cl)c(Cl)c1 | 1 (≈ 0.453 µg/mL) | 1 (≈ 0.453 µg/mL) | 1 (≈ 0.453 µg/mL) | 1 (≈ 0.453 µg/mL) | 1 (≈ 0.453 µg/mL) | 1 (≈ 0.453 µg/mL) | 1 (≈ 0.453 µg/mL) | 1 (≈ 0.453 µg/mL) | 1 (≈ 0.453 µg/mL) | 1 (≈ 0.453 µg/mL) |
| CCOP(=O)(OCC)Oc1ccc(Cl)cc1C(=O)Nc1ccc(C(F)(F)F)cc1 | 1 (≈ 0.452 µg/mL) | 1 (≈ 0.452 µg/mL) | 1 (≈ 0.452 µg/mL) | 1 (≈ 0.452 µg/mL) | 1 (≈ 0.452 µg/mL) | 1 (≈ 0.452 µg/mL) | 1 (≈ 0.452 µg/mL) | 1 (≈ 0.452 µg/mL) | 1 (≈ 0.452 µg/mL) | 1 (≈ 0.452 µg/mL) |
| NNC(=O)c1ccncc1 [ISONIAZID] | 16 (≈ 2.19 µg/mL) | 16 (≈ 2.19 µg/mL) | 16 (≈ 2.19 µg/mL) | 16 (≈ 2.19 µg/mL) | 16 (≈ 2.19 µg/mL) | 16 (≈ 2.19 µg/mL) | 16 (≈ 2.19 µg/mL) | 16 (≈ 2.19 µg/mL) | 16 (≈ 2.19 µg/mL) | 16 (≈ 2.19 µg/mL) |
